Read-outs that look alike come from different tables or passages of the source.
How the values were obtained:
[1] = molecular target: Pyruvate Dehydrogenase Kinase-1 (PDK-1) (Homo sapiens, UniProt Q15118); experiment: Pyruvate dehydrogenase kinase; type: biochemical; details: for inhibition at 100 µg/mL: read-out: PDK-1 mean inhibitory % ± SD
Outline: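 PDK-1 activity measured by the Kinase-Glo luminescent method. Wells held 10× assay buffer (250 mM Tris–HCl, 50 mM MgCl₂, 5 mM EGTA, 10 mM EDTA, 10 mM DTT), test compound (25–300 μg), and added solutions of PDH E1 (10 μM), ATP (10 μM) and PDK-1 (20 μM) in KCl/K₃PO₄/MgCl₂ buffer. Incubated 30 min at 37 °C, then Kinase-Glo reagent for 10 min at room temperature, and luminescence read. Controls: PBS or 1% DMSO; sodium dichloroacetate 1000 μM as reference. Mean ± SD of two replicates.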

E. coli (ATCC 25922) = experiment: Antibacterial assay; type: cell-based; details: Escherichia coli
Outline: (§1)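 Hospital-collected standard isolates were grown fresh on nutrient agar and suspended in nutrient broth to 0.5 McFarland. Test compound was mixed with 2 × 10⁷ CFU/mL in sterile BHI and shaken 60 min at 37 °C. Samples were serially diluted in BHI, plated, and incubated 24 h at 37 °C. Residual CFU were compared with the initial inoculum. IC50 is the mean of two measurements. Ampicillin was the positive reference.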

[2] = DPPH radical scavenging effect; details: for IC50: read-out: DPPH mean IC50
Outline: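 Ethanolic DPPH was mixed with an equal volume of each sample concentration, shaken, and kept 1 h at room temperature in the dark. Residual DPPH absorbance was read at 519 nm against a control without test compound. BHT was the positive control. Scavenging % was calculated from compound and control absorbances. IC50 was taken from the scavenging-versus-concentration plot. Values are means of two determinations ± SD.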

[3] = tested on: Enterococcus faecalis (ATCC 29122); experiment: Antibacterial assay; type: cell-based; details: ATCC29122, read-out: Enterococcus faecalis mean IC50 (μM)
Outline: as §1

[4] = molecular target: purified recombinant human LDHA protein (Homo sapiens, UniProt P00338); experiment: Lactate dehydrogenase; type: biochemical; details: for inhibition at 100 µg/mL: read-out: LDHA mean inhibitory % ± SD
Cytotoxicity assay [5] = type: cell-based, human; details: human, HCT-116 cells (colorectal cancer cell line)
Outline: (§2)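 ATCC-sourced cells were cultured 24 h at 37 °C in 5% CO₂ with test compound (25, 50, 75, 100, 200, 400 μg) diluted in DMEM with 10% FBS. LDH released into the supernatant was measured by end-point ELISA, with OD read at 550 nm. Controls were 0.1% Triton X-100 (positive) and medium alone (negative). Viability is % OD relative to control, at 100 μg final, mean ± SD (n = 2). IC50 was taken from the viability-versus-concentration plot.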

Cytotoxicity assay [6] = type: cell-based, human; details: human, LoVo cells (colorectal cancer cell line)
Outline: as §2

HCT-116 cells = experiment: Cytotoxicity assay; type: cell-based, human; details: for IC50: Homo sapiens
Outline: as §2

LoVo cells = experiment: Cytotoxicity assay; type: cell-based, human; details: for IC50: Homo sapiens, LoVo
Outline: as §2

[7] = ATCC25922, read-out: E. coli mean IC50 (μM)
[8] = ATCC25922, read-out: E. coli mean IC50 (μg/mL) ± SD
[9] = PDK1 IC50 (μg/mL) ± SD, mean of two determinations
[10] = LDHA IC50 (μg/mL) ± SD, mean of two determinations
[11] = HCT-116, read-out: HCT-116 mean IC50 (μM)
[12] = HCT-116, read-out: HCT-116 mean IC50 (μg/mL) ± SD
[13] = read-out: LoVo cells mean IC50 (μM)
[14] = read-out: LoVo cells mean IC50 (μg/mL) ± SD

Chain of Pyruvate Dehydrogenase Kinase-1 (PDK-1) (Q15118 29-436): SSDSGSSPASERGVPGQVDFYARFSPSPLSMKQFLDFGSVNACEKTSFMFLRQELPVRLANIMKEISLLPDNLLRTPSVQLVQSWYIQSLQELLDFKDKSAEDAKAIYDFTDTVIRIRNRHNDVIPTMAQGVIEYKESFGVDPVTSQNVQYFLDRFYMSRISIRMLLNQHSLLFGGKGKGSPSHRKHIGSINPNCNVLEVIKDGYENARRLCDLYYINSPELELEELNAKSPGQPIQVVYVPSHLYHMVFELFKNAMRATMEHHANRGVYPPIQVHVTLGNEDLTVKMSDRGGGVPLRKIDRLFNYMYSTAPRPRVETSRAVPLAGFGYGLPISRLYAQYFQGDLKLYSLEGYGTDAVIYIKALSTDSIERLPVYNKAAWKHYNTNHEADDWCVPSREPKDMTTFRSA

Row | Molecule | inhibition at 100 µg/mL [1] | IC50 (E. coli (ATCC 25922); [7]) | IC50 (E. coli (ATCC 25922); [8]) | DPPH mean IC50 (μg/mL) ± SD [2] | IC50 [2] | IC50 [3] | inhibition at 100 µg/mL [4] | IC50 ([1]; PDK1 IC50 (μM)) | IC50 [1, 9] | viability at 24 h, 100 μg/mL (Cytotoxicity assay [5]) | viability at 24 h, 100 μg/mL (Cytotoxicity assay [6]) | IC50 ([4]; LDHA IC50 (μM)) | IC50 [4, 10] | IC50 (HCT-116 cells; [11]) | IC50 (HCT-116 cells; [12]) | IC50 (LoVo cells; [13]) | IC50 (LoVo cells; [14]) | mean % of viable HCT-116 cell (positive control) (HCT-116 cells; 0.1% in assay medium) | mean % of viable LoVo cells (positive control) (LoVo cells; 0.1% in assay medium)
1 | N#Cc1c(N)sc2c1CCCC2 [1c, 2-amino-4,5,6,7-tetrahydro-benzo[b]thiophene-3-carbonitrile] | 11.2 ± 3.18% | 147 µM | 26.2 ± 1.06 µg/mL | 332.5 ± 17.68 µg/mL | 1870 µM | 119 µM | 23.1 ± 3.05% |  |  |  |  |  |  |  |  |  |  |  | 
2 | CCOC(=O)Nc1sc2c(c1C(=O)OCC)CCC(c1ccccc1)C2 (stereo not drawn) [3a, Ethyl 2-((Ethoxycarbonyl)amino)-6-phenyl-4,5,6,7-tetrahydrobenzo[b]thiophene-3-carboxylate] | 21.5 ± 2.4% | 72.4 µM | 27.1 ± 0.35 µg/mL | 665.0 ± 21.21 µg/mL | 1780 µM | 102 µM | 28.8 ± 2.06% |  |  |  |  |  |  |  |  |  |  |  | 
3 | CCOC(=O)c1c(NC(=O)c2cccs2)sc2c1CCC(c1ccccc1)C2 (stereo not drawn) [3e, Ethyl 6-Phenyl-2-(thiophene-2-carboxamido)-4,5,6,7-tetrahydrobenzo[b] thiophene-3-carboxylate] | 18.4 ± 1.98% | 89.4 µM | 36.8 ± 1.7 µg/mL | 595.0 ± 21.21 µg/mL | 1450 µM | 90.6 µM | 18.4 ± 1.98% |  |  |  |  |  |  |  |  |  |  |  | 
4 | CCOC(=O)c1c(NC(=O)CN2CCOCC2)sc2c1CCC(c1ccccc1)C2 (stereo not drawn) [5a, Ethyl 2-(2-Morpholinoacetamido)-6-phenyl-4,5,6,7-tetrahydrobenzo[b]thiophene-3-carboxylate] | 41 ± 2.83% | 62.8 µM | 26.9 ± 0.57 µg/mL | 440.0 ± 28.28 µg/mL | 1030 µM | 62.2 µM | 30.8 ± 1.7% |  |  |  |  |  |  |  |  |  |  |  | 
5 | Cc1cc(C(C)(C)C)c(O)c(C(C)(C)C)c1 [BHT, butylated hydroxy toluene, reference compound] |  |  |  | 54.0 ± 5.66 µg/mL | 245 µM |  |  |  |  |  |  |  |  |  |  |  |  |  | 
6 | CC1(C)S[C@@H]2[C@H](NC(=O)[C@H](N)c3ccccc3)C(=O)N2[C@H]1C(=O)O [ampicillin, reference compound] |  | 58 µM | 20.2 ± 1.77 µg/mL |  |  | 36.5 µM |  |  |  |  |  |  |  |  |  |  |  |  | 
7 | CCOC(=O)c1c(N)sc2c1CCC(c1ccccc1)C2 (stereo not drawn) [compound 1a, 2-amino-6-phenyl-4,5,6,7-tetrahydrobenzo[b]thiophene-3-carboxylic acid ethyl ester] | 12.3 ± 1.91% | 82.6 µM | 24.9 ± 0.99 µg/mL | 390.5 ± 13.44 µg/mL | 1300 µM | 146 µM | 19.2 ± 3.18% |  |  |  |  |  |  |  |  |  |  |  | 
8 | N#Cc1c(N)sc2c1CCC(c1ccccc1)C2 (stereo not drawn) [compound 1b, 2-amino-6-phenyl-4,5,6,7-tetrahydrobenzo[b]thiophene-3-carbonitrile] | 87 ± 2.83% |  |  | 110.0 ± 14.14 µg/mL | 432 µM | 83.4 µM | 74.1 ± 2.97% | 224 µM | 224 µM | 53.5 ± 2.12% | 56.5 ± 0.71% | 252 µM | 252 µM |  |  |  |  |  | 
9 | CCOC(=O)Nc1sc2c(c1C#N)CCC(c1ccccc1)C2 (stereo not drawn) [compound 3b, Ethyl (3-Cyano-6-phenyl-4,5,6,7-tetrahydrobenzo[b]thiophen-2-yl)carbamate] | 51.5 ± 3.54% |  |  | 130.0 ± 14.14 µg/mL | 398 µM | 83.5 µM | 19.3 ± 0.85% | 302 µM | 302 µM | 28 ± 1.41% | 35.5 ± 2.12% | 892 µM | 891 µM | 218 µM | 71 ± 2.83 µg/mL | 250 µM | 81.5 ± 3.54 µg/mL |  | 
10 | N#Cc1c(N2C(=O)CCC2=O)sc2c1CCC(c1ccccc1)C2 (stereo not drawn) [compound 7, 2-(2,5-Dioxopyrrolidin-1-yl)-6-phenyl-4,5,6,7-tetrahydrobenzo[b]thiophene-3-carbonitrile] | 35.9 ± 4.1% | 82.9 µM | 27.9 ± 2.26 µg/mL | 222.5 ± 17.68 µg/mL | 661 µM | 83.5 µM | 48.8 ± 5.3% | 428 µM | 428 µM | 47.2 ± 1.06% | 51.5 ± 2.12% | 276 µM | 276 µM | 288 µM | 97 ± 2.83 µg/mL | 323 µM | 108 ± 3.54 µg/mL |  | 
11 | CN(C)C=Nc1sc2c(c1C#N)CCC(c1ccccc1)C2 (stereo not drawn) [compound 9, N′-(3-Cyano-6-phenyl-4,5,6,7-tetrahydrobenzo[b]thiophen-2-yl)-N,N-dimethyl Formamidine] | 36.5 ± 2.12% | 94.9 µM | 29.4 ± 1.2 µg/mL | 210.0 ± 28.28 µg/mL | 679 µM | 111 µM | 32.6 ± 2.33% |  |  | 69 ± 1.41% | 71.8 ± 2.55% |  |  | 524 µM | 162 ± 4.24 µg/mL | 642 µM | 198 ± 4.95 µg/mL |  | 
12 | COc1ccc(C=Nc2sc3c(c2C#N)CCCC3)cc1O [compound 11, 2-((3-Hydroxy-4-methoxybenzylidene)amino)-4,5,6,7-tetrahydrobenzo[b]thiophene-3-carbonitrile] | 23.7 ± 2.4% | 181 µM | 56.6 ± 1.98 µg/mL | 332.5 ± 17.68 µg/mL | 1060 µM | 126 µM | 29.6 ± 1.98% |  |  | 60.5 ± 2.12% | 63.8 ± 1.77% |  |  | 403 µM | 126 ± 4.25 µg/mL | 474 µM | 148 ± 4.24 µg/mL |  | 
13 | Triton X-100 [reference compound] |  |  |  |  |  |  |  |  |  |  |  |  |  |  |  |  |  | 0.00% | 0.00%

From publication PMC8567357 (ACS Omega, 2021)
